High-throughput results: PubChem BioAssay, Johns Hopkins Ion Channel Center
Only some compounds are listed: those with a hit (about 2.3% of all), similar ones and a draw of the others.
TRPC6 inh: blocks the mouse TRPC6 cation channel; Q61143; HEK293-TRPC6, membrane potential dye, ACh-evoked depolarization; stronger effect = lower value; B-score at 10 µM; actives 1.1% (n = 310,000);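 active means B-score under library mean minus 3 SD, initial fluorescence not abnormally high, positive integrated signal ratio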;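 further: B-score derived from integrated fluorescence ratio over the kinetic read; more negative B-score means stronger inhibition of depolarization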
TRPC6 activator: activates the mouse TRPC6 cation channel; Q61143; HEK293-TRPC6 membrane potential dye fluorescence; stronger effect = higher value; B-score at 10 µM; actives 0.13% (n = 310,000);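 active means B-score of the integrated fluorescence ratio above library mean plus 3 SD, and starting fluorescence ratio within library mean plus 5 SD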;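 further: higher score means more depolarization so channel activation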
TRPC4 block: blocks the mouse TRPC4 cation channel; AID 2247; B-score at 10 µM; actives 0.39% (n = 300,000); HEK293 TRPC4beta/mu-opioid, DAMGO-evoked Fluo4 calcium flux; stronger effect = lower value;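 active means B-score over 3 SD under the library average, no early fluorescence shift, positive overall ratio signal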
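material = TRPC4beta/mu-opioid receptor HEK293 cell line | probe or stimulus = sequential submaximal and maximal DAMGO stimulation | compound dosing = one concentration per compound | measured by = Fluo4 Ca2+ flux fluorescence | evaluation = integrated fluorescence ratio relative to baseline, converted to per-well B score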
TRPC4 PAM: allosteric potentiators of mouse TRPC4 channel. Q9QUQ5. HEK293 TRPC4beta/mu-opioid, DAMGO EC20, Fluo-4 Ca2+ flux; stronger effect = higher value. B-score at 10 µM. actives 0.42% (n = 310,000). AID 2227;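 active means B-score of calcium response area above 5 SD of library B-scores, with initial fluorescence ratio within 5 SD of library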;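 further: B-score of integrated fluorescence ratio over time as area under calcium response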
TRPC4 act: TRPC4 (mouse) channel activation | HEK293 TRPC4beta/mu-opioid, Fluo4 calcium fluorescence; stronger effect = higher value | actives 0.49% (n = 310,000) | B-score at 10 µM | Q9QUQ5;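 active means B-score above 5 SD of library B-scores, and initial fluorescence ratio not above library mean plus 5 SD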;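 further: positive B-score marks a calcium rise read as TRPC4 activation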
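Incubation: 45 min room-temperature Fluo4 loading, 110 s read / System: HEK293 cells stably co-expressing mouse TRPC4beta and mu-opioid receptor / Signal: Fluo4 fluorescence, kinetic / Control set: buffer (low) and maximal DAMGO (high) / Measure: integrated baseline-normalised fluorescence ratio, converted to per-well B score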
An asterisk follows results filed as active.

Screening S=C(NCCc1ccccc1)NCC(c1ccco1)N1CCCCC1 (stereo unspecified) returned TRPC6 inh inactive, TRPC6 activator inactive, TRPC4 block inactive, TRPC4 PAM inactive and TRPC4 act 60*.
Screening COc1ccc(Nc2cc(C)c3c(O)cccc3n2)cc1 returned TRPC6 inh inactive, TRPC6 activator inactive, TRPC4 block -5*, TRPC4 PAM inactive and TRPC4 act inactive.
Cc1nnc(SCCn2c(N3CCCCCC3)nc3c2c(=O)[nH]c(=O)n3C)s1 was read as TRPC6 inh inactive, TRPC6 activator inactive, TRPC4 block inactive, TRPC4 PAM inactive and TRPC4 act inactive.
`O=c1[nH]c(CN2CCN(c3ccc([N+](=O)[O-])cc3)CC2)nc2ccsc12` gave TRPC6 inh inactive, TRPC6 activator inactive, TRPC4 block inactive, TRPC4 PAM inactive and TRPC4 act inactive.
Screening CCCCN=C(Nc1ccc(Cl)cc1)c1cccnc1 returned TRPC6 inh inactive, TRPC6 activator inactive, TRPC4 block -6*, TRPC4 PAM inactive and TRPC4 act inactive.
For OCCNc1nc2ccccc2n1CCN1CCCCC1 the results were TRPC6 inh inactive, TRPC6 activator inactive, TRPC4 block -6*, TRPC4 PAM inactive and TRPC4 act inactive.
`Cc1cc(=O)c2ccc(C(F)(F)F)cc2[nH]1` gave TRPC6 inh inactive, TRPC6 activator inactive, TRPC4 block inactive, TRPC4 PAM inactive and TRPC4 act inactive.
Screening CCC(O)(c1ccc(OC)cc1)C(CN1CCOCC1)c1ccccc1 (stereo unspecified) returned TRPC6 inh inactive, TRPC6 activator inactive, TRPC4 block -6*, TRPC4 PAM inactive and TRPC4 act inactive.
Screening CCCCCCc1cc2cc(-c3nnc(-c4cc(OC)c(OC)c(OC)c4)o3)c(=O)oc2cc1O returned TRPC6 inh inactive, TRPC6 activator inactive, TRPC4 block inactive, TRPC4 PAM 40* and TRPC4 act inactive.
`Cc1nc(N2CCCCC2)c2c(C)c(C(=O)Nc3ccc4c(c3)OCCO4)sc2n1` gave TRPC6 inh inactive, TRPC6 activator inactive, TRPC4 block inactive, TRPC4 PAM inactive and TRPC4 act inactive.
For Cc1ccc(-c2csc3ncnc(NCCN4CCOCC4)c23)cc1 the results were TRPC6 inh inactive, TRPC6 activator inactive, TRPC4 block -6*, TRPC4 PAM inactive and TRPC4 act inactive.
Screening COc1cccc(C(c2nnnn2C(C)(C)C)N2CCN(C3CCCCC3)CC2)c1OC (stereo unspecified) returned TRPC6 inh inactive, TRPC6 activator inactive, TRPC4 block -6*, TRPC4 PAM inactive and TRPC4 act inactive.
`CCn1c(NCc2c[nH]c3ccccc23)nc2ccccc21` gave TRPC6 inh inactive, TRPC6 activator inactive, TRPC4 block -8*, TRPC4 PAM inactive and TRPC4 act inactive.
For COCCNc1c([N+](=O)[O-])c(=O)n(-c2ccccc2)c2ccccc12 the results were TRPC6 inh inactive, TRPC6 activator inactive, TRPC4 block inactive, TRPC4 PAM inactive and TRPC4 act inactive.
Screening COc1ccccc1OC(C)C(=O)N1CCN(Cc2ccc3c(c2)OCO3)CC1 (stereo unspecified) returned TRPC6 inh inactive, TRPC6 activator inactive, TRPC4 block inactive, TRPC4 PAM inactive and TRPC4 act inactive.
For Cc1ncc(CSc2nc3ccccc3[nH]2)c(N)n1 the results were TRPC6 inh inactive, TRPC6 activator inactive, TRPC4 block inactive, TRPC4 PAM inactive and TRPC4 act inactive.
For CN1C(=O)NC(c2ccccc2[N+](=O)[O-])C2=C1CCCC2=O (stereo unspecified) the results were TRPC6 inh inactive, TRPC6 activator inactive, TRPC4 block inactive, TRPC4 PAM inactive and TRPC4 act inactive.
For Cc1cccc(N/N=C(\C(N)=O)C2=NC(C)(C)Cc3ccccc32)c1 the results were TRPC6 inh inactive, TRPC6 activator inactive, TRPC4 block inactive, TRPC4 PAM 14* and TRPC4 act inactive.
COc1ccc(CNCCC(c2ccccc2)c2ccc3c(c2)OCO3)cc1 (stereo unspecified) was read as TRPC6 inh inactive, TRPC6 activator inactive, TRPC4 block inactive, TRPC4 PAM inactive and TRPC4 act 125*.
Cc1nc2c(C)cccc2c2c1CCS2 was read as TRPC6 inh inactive, TRPC6 activator inactive, TRPC4 block inactive, TRPC4 PAM inactive and TRPC4 act inactive.
For CCc1ccc2[nH]c(=O)c(C3C(C#N)=C(N)Oc4c3ccc3cccnc43)cc2c1 (stereo unspecified) the results were TRPC6 inh -5.9*, TRPC6 activator inactive, TRPC4 block inactive, TRPC4 PAM inactive and TRPC4 act inactive.
Screening Clc1cccc(C[n+]2cc(-c3ccccc3)n3c2CCC3)c1 returned TRPC6 inh inactive, TRPC6 activator inactive, TRPC4 block -6*, TRPC4 PAM inactive and TRPC4 act inactive.
Screening Cc1ccc(S(=O)(=O)NCC(=O)N(CC(=O)NCC2CCCO2)Cc2ccccc2Cl)cc1 (stereo unspecified) returned TRPC6 inh inactive, TRPC6 activator inactive, TRPC4 block inactive, TRPC4 PAM inactive and TRPC4 act inactive.
Screening Cc1ccc(C(=O)NNC(=S)NC(=O)c2ccccc2)cc1 returned TRPC6 inh inactive, TRPC6 activator inactive, TRPC4 block inactive, TRPC4 PAM inactive and TRPC4 act 218*.
CCCOc1ccc(CSC(=N)N)cc1C(=O)OC was read as TRPC6 inh inactive, TRPC6 activator inactive, TRPC4 block inactive, TRPC4 PAM inactive and TRPC4 act 185*.
Cc1ccccc1OCCC(=O)Nc1cc(S(=O)(=O)N2CCOCC2)ccc1OC(C)C was read as TRPC6 inh inactive, TRPC6 activator inactive, TRPC4 block inactive, TRPC4 PAM inactive and TRPC4 act inactive.
For Cc1ccc(S(=O)(=O)Nc2ccccc2C(=O)Nc2nc(-c3ccc(F)cc3)cs2)cc1 the results were TRPC6 inh inactive, TRPC6 activator inactive, TRPC4 block inactive, TRPC4 PAM inactive and TRPC4 act inactive.
Screening COc1ccc(-c2nc(CSCC(=O)NC3CC3)c(C)o2)cc1OC returned TRPC6 inh inactive, TRPC6 activator inactive, TRPC4 block inactive, TRPC4 PAM inactive and TRPC4 act inactive.
CCN1C(=O)CSC1=NC12CC3CC(CC(C3)C1)C2 was read as TRPC6 inh inactive, TRPC6 activator inactive, TRPC4 block -5*, TRPC4 PAM inactive and TRPC4 act inactive.
